Data set [1] has as its target Human immunodeficiency virus type 1 reverse transcriptase (Human immunodeficiency virus 1) (UniProt Q72547). As to the kind of experiment: Ratio Kpol to Kd for wild type HIV 1 reverse transcriptase. Summed up:
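Pre-steady-state single-turnover incorporation by purified WT HIV-1 RT (200 nM, final), pre-incubated with 20 nM T/P substrate, then mixed with nucleotide at varying concentrations plus metal ions. Reaction at 37 °C in 50 mM Tris-HCl pH 7.5, 50 mM KCl, 10 mM MgCl₂. Aliquots quenched in gel loading buffer at 1-60 min. 20mer→21mer conversion quantified on gel. k_obs from burst fit, k_pol and K_d from hyperbolic fit, efficiency taken as k_pol/K_d.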

Data set [2] deals with Human immunodeficiency virus type 1 reverse transcriptase (Human immunodeficiency virus 1, UniProt Q72547). As to the kind of experiment: Binding affinity to HIV1 reverse transcriptase assessed as L-3'-azido-NTP incorporation in nascent DNA.
The test system of data set [3] is Hepatitis B virus. Briefly: Antiviral activity against Hepatitis B virus infected in human HepAD38 assessed as reduction of viral DNA level on day 7 by quantitative-PCR assay analysis. It is filed as functional, organism-based.
Data set [4] has as its system Vero. Briefly: Cytotoxicity against african green monkey Vero cells after 3 days by hemocytometry. It is filed as cell-based. The settings on record: Chlorocebus sabaeus, 72 h.
Data set [5] has as its system CCRF-CEM. Briefly: Cytotoxicity against human CEM cells after 6 days by trypan blue exclusion assay. It is filed as cell-based. The settings on record: 144 h.
For data set [6], the system named is Human immunodeficiency virus 1. Briefly: Antiviral activity against HIV1 LAV1 infected in phytohemagglutininin-stimulated human PBMC assessed as RT level after 6 days by microdilution plate assay. It is filed as functional, organism-based.
A short description of data set [7]: Cytotoxicity against human HepAD38 cells. It is filed as cell-based.
The subject of data set [8] is PBMC. As to the kind of experiment: Cytotoxicity against phytohemagglutininin-stimulated human PBMC after 6 days by trypan blue exclusion assay. It is filed as cell-based. Particulars: 144 h.
The target in data set [9] is Human immunodeficiency virus type 1 reverse transcriptase (Human immunodeficiency virus 1) (UniProt Q72547). Briefly: Selectivity ratio of Kpol to Kd for dATP to Kpol to Kd for compound at HIV1 reverse transcriptase.
In data set [10] the test system is PBMC. Briefly: Drug metabolism in human phytohemagglutininin-stimulated human PBMC assessed as 30-azido-20,30-dideoxy-b-L-adenosine monophosphate level per 10^6 cells at 50 uM after 4 hrs by LC-MS/MS analysis. It is filed as ADME, cell-based. The procedure, abridged:
(§1)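 PHA-activated human PBM cells incubated with nucleoside at 50 μM for 4 h at 37 °C, then PBS-washed. Intracellular nucleoside and nucleotide metabolites were extracted with 60% ice-cold methanol, dried, redissolved in HPLC mobile phase, and quantified by LC-MS/MS.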

Data set [11] deals with PBMC. As to the kind of experiment: Drug metabolism in human phytohemagglutininin-stimulated human PBMC assessed as 30-azido-20,30-dideoxy-b-L-adenosine triphosphate level per 10^6 cells at 50 uM after 4 hrs by LC-MS/MS analysis. It is filed as ADME, cell-based. Summed up: as §1
Data set [12] relates to PBMC. As to the kind of experiment: Drug metabolism in human phytohemagglutininin-stimulated human PBMC assessed as 30-azido-20,30-dideoxy-b-L-adenosine level per 10^6 cells at 50 uM after 4 hrs by LC-MS/MS analysis. It is filed as ADME, cell-based. The procedure, abridged:
as §1

Data set [13] deals with PBMC. As to the kind of experiment: Drug metabolism in human phytohemagglutininin-stimulated human PBMC assessed as 30-azido-20,30-dideoxy-b-L-adenosine diphosphate level per 10^6 cells at 50 uM after 4 hrs by LC-MS/MS analysis. It is filed as ADME, cell-based. The procedure, abridged: as §1
For data set [14], the target named is Human immunodeficiency virus type 1 reverse transcriptase (Human immunodeficiency virus 1) (UniProt Q72547). As to the kind of experiment: Selectivity ratio of Kpol to Kd for dCTP to Kpol to Kd for compound at HIV1 reverse transcriptase.
Data set [15] has as its system PBMC. Briefly: Drug metabolism in human phytohemagglutininin-stimulated human PBMC assessed as 9-(3-azido-2,3-dideoxy-b-L-ribofuranosyl)-2-amino-6-chloropurine monophosphate level per 10^6 cells at 50 uM after 4 hrs by LC-MS/MS analysis. It is filed as ADME, cell-based. The procedure, abridged:
as §1

The subject of data set [16] is PBMC. Briefly: Drug metabolism in human phytohemagglutininin-stimulated human PBMC assessed as 9-(3-azido-2,3-dideoxy-b-L-ribofuranosyl)-2-amino-6-chloropurine level per 10^6 cells at 50 uM after 4 hrs by LC-MS/MS analysis. It is filed as ADME, cell-based. Summed up:
as §1

The subject of data set [17] is PBMC. As to the kind of experiment: Drug metabolism in human phytohemagglutininin-stimulated human PBMC assessed as compound level per 10^6 cells at 50 uM after 4 hrs by LC-MS/MS analysis. It is filed as ADME, cell-based.
The subject of data set [18] is PBMC. As to the kind of experiment: Drug metabolism in human phytohemagglutininin-stimulated human PBMC assessed as 9-(3-azido-2,3-dideoxy-b-L-ribofuranosyl)-2-amino-6-chloropurine triphosphate level per 10^6 cells at 50 uM after 4 hrs by LC-MS/MS analysis. It is filed as ADME, cell-based. The procedure, abridged: as §1
The test system of data set [19] is PBMC. Briefly: Drug metabolism in human phytohemagglutininin-stimulated human PBMC assessed as 9-(3-azido-2,3-dideoxy-b-L-ribofuranosyl)-2-amino-6-chloropurine diphosphate level per 10^6 cells at 50 uM after 4 hrs by LC-MS/MS analysis. It is filed as ADME, cell-based. The procedure, abridged: as §1
Where [20] appears, read: Hepatitis B virus, HePAD38, 168 h.
[21] abbreviates: Human immunodeficiency virus 1, LAV1, 144 h.

In the case of `Nc1ncnc2c1ncn2[C@H]1C[C@H](O)[C@@H](COP(=O)(O)OP(=O)(O)OP(=O)(O)O)O1`, the Ratio in [1] is 455 µM⁻¹ min⁻¹.

As for `Cc1cn([C@H]2C[C@H](N=[N+]=[N-])[C@@H](CO[P@](=O)(O)O[P@](=O)(O)OP(=O)(O)O)O2)c(=O)[nH]c1=O` (single isomer, unassigned) [ZIDOVUDINE TRIPHOSPHATE], the Kd in data set [2] was 55 µM.

`CCOC(=O)[C@H](C)NP(=O)(OC[C@@H]1O[C@H](n2cc(C)c(=O)[nH]c2=O)C[C@H]1N=[N+]=[N-])Oc1ccccc1` (stereo not given in full): the EC50 in data set [3] (setting [20]) and in data set [6] (setting [21]) was more than 100 µM each time. The IC50 in [4], in [5] and in data set [8] was more than 100 µM throughout. Further, in data set [6] (setting [21]), the EC90 was more than 100 µM. Besides, the Activity result in data set [7] is given as “Non-toxic”.

For the molecule `[N-]=[N+]=N[C@@H]1C[C@@H](n2cnc3c(O)nc(N)nc32)O[C@H]1COP(=O)(O)OP(=O)(O)OP(=O)(O)O`, the dissociation constant (Kd) in data set [2] stood at 0.23 µM.

As for `[N-]=[N+]=N[C@@H]1C[C@@H](n2cnc3c(N)nc(N)nc32)O[C@H]1COP(=O)(O)OP(=O)(O)OP(=O)(O)O`, in data set [2], the Kd is 2.3 µM. For the same molecule, in data set [1], the Ratio was 0.062 µM⁻¹ min⁻¹. Besides, the Selectivity ratio in [9] was 7340.

`Nc1ccn([C@@H]2CS[C@H](CO)O2)c(=O)n1` [LAMIVUDINE]: the EC50 in data set [3] (setting [20]) was 0.06 µM. For the same molecule, the IC50 in data set [4], in [5] and in data set [8] was more than 100 µM in each case. For the same molecule, in data set [7], the Activity entry is given as “Non-toxic”.

Turning to `[N-]=[N+]=N[C@@H]1C[C@@H](n2cnc3c(N)ncnc32)O[C@H]1COP(=O)(O)OP(=O)(O)OP(=O)(O)O`, the Kd in data set [2] was 15 µM. In addition, the Ratio in data set [1] is 0.023 µM⁻¹ min⁻¹. In addition, the Selectivity ratio in [9] was 19800.

As for `CCOC(=O)[C@H](C)NP(=O)(OC[C@@H]1O[C@H](n2cnc3c(N)ncnc32)C[C@H]1N=[N+]=[N-])Oc1ccccc1` (stereo not given in full), the Activity is on record as 4200 fmol in data set [10]; 7400 fmol in data set [11]; “Non-toxic” in data set [7]; 7500 fmol in data set [12]; 1200 fmol in data set [13]. Further, the EC50 is more than 100 µM in data set [3] (setting [20]) and 1.4 µM in data set [6] (setting [21]). Further, the IC50 in [4], in [5] and in data set [8] was more than 100 µM in each case. The EC90 in [6] (setting [21]) is 15.6 µM.

On to `Nc1ccn([C@@H]2CS[C@H](COP(=O)(O)OP(=O)(O)OP(=O)(O)O)O2)c(=O)n1` [LAMIVUDINE TRIPHOSPHATE], for which, in data set [2], the Kd turned out to be 0.13 µM. Further, in data set [1], the Ratio is 5.46 µM⁻¹ min⁻¹. In addition, the Selectivity ratio in data set [14] amounted to 11.9.

Turning to `Cc1cn([C@H]2C[C@H](N=[N+]=[N-])[C@@H](CO)O2)c(=O)[nH]c1=O` (stereo in doubt) [ZIDOVUDINE], in data set [3], the concentration giving a half-maximal response (EC50) was more than 10 µM.

Regarding `Nc1ccn([C@H]2C[C@H](O)[C@@H](CO)O2)c(=O)n1` [DOXECITINE], the Kd in data set [2] came to 1.1 µM. In addition, in [1], the Ratio is 65 µM⁻¹ min⁻¹.

In the case of `CCOC(=O)[C@H](C)NP(=O)(OC[C@@H]1O[C@H](n2cnc3c(N)nc(N)nc32)C[C@H]1N=[N+]=[N-])Oc1ccccc1` (stereo not given in full), the EC50 was more than 100 µM in data set [3] (setting [20]) and 15.8 µM in data set [6] (setting [21]). Also, the IC50 in data set [4], in [5] and in data set [8] was more than 100 µM in each case. Also, the EC90 in [6] (setting [21]) was more than 100 µM. Moreover, the Activity result in [7] was “Non-toxic”.

For `Cc1cn([C@H]2C[C@H](N=[N+]=[N-])[C@@H](CO)O2)c(=O)[nH]c1=O` (stereo in doubt; 27) [ZIDOVUDINE], the half-maximal effective concentration (EC50) in data set [3] was more than 100 µM. Further, in data set [6], the EC50 is more than 100 µM and the 90% effect concentration (EC90) is more than 100 µM. Further, the Activity result in data set [7] is “Non-toxic”.

As to `CCOC(=O)[C@H](C)NP(=O)(OC[C@@H]1O[C@H](n2cnc3c(Cl)nc(N)nc32)C[C@H]1N=[N+]=[N-])Oc1ccccc1` (stereo not given in full), the EC50 in [3] (setting [20]) is more than 100 µM; in data set [6] (setting [21]) it was 16.5 µM. Further, the results for the concentration for half-maximal inhibition (IC50) in data set [4], in [5] and in data set [8] were more than 100 µM, 23.1 µM and 71 µM, respectively. Also, the Activity is listed as 430 fmol in data set [15]; “Non-toxic” in data set [7]; 49 fmol in [16]; 12 fmol in data set [17]; 10 fmol in [18]; 190 fmol in data set [19]. Moreover, in [6] (setting [21]), the concentration for an effect of 90% (EC90) is 55.9 µM.

Take `CCOC(=O)[C@H](C)NP(=O)(OC[C@@H]1O[C@H](n2cnc3c(Cl)ncnc32)C[C@H]1N=[N+]=[N-])Oc1ccccc1` (stereo not given in full): the EC50 is more than 100 µM in data set [3] (setting [20]) and 16.5 µM in data set [6] (setting [21]). Further, the concentration for half-maximal inhibition (IC50) in [4] is more than 100 µM; in [5], 5.8 µM; in data set [8], 69.2 µM. Besides, the EC90 in [6] (setting [21]) was found to be 83.1 µM. Moreover, the Activity result in [7] is “Non-toxic”.

As to `CCOC(=O)[C@H](C)NP(=O)(OC[C@@H]1O[C@H](n2cnc3c(O)nc(N)nc32)C[C@H]1N=[N+]=[N-])Oc1ccccc1` (stereo not given in full), the EC50 in data set [3] (setting [20]) and in data set [6] (setting [21]) was more than 100 µM throughout. Besides, the 50% inhibitory concentration (IC50) in data set [4], in data set [5] and in data set [8] was more than 100 µM in each case. In [6] (setting [21]), the EC90 is more than 100 µM. For the same molecule, the Activity entry in data set [7] is “Non-toxic”.

The values are drawn from ChEMBL document CHEMBL1828605, “Synthesis, antiviral activity, cytotoxicity and cellular pharmacology of l-3'-azido-2',3'-dideoxypurine nucleosides” (Eur J Med Chem, 2011).
